Screens from PubChem BioAssay.
ROMK primary – ROMK potassium channel modulators, primary screen, cell-based, thallium flux, MLSMR library. ATP-sensitive inward rectifier potassium channel 1 (Homo sapiens), P48048. Tet-inducible ROMK, thallium flux fluorescence; actives lie on both sides. B-score at 10 µM. 130,000 compounds, 2% hits. AID 1918, 2009;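 active = signal ratio slope over the read window, or its plate-corrected B-score, at least 3 SD from the plate mean, either direction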;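 also: B-score of the F/F0 ratio slope over 7 to 12 s after thallium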
ABCB1 inh – ABCB1 efflux pump inhibitors, primary screen, cell-based, multiplex, flow cytometry, ABCG2 counter-screen; CCRF-Adr cells, JC-1 efflux; ATP-dependent translocase ABCB1 (Homo sapiens), P08183; 190,000 compounds, 0.067% hits; inhibition, % at 6.6 µM; AID 1326, 2008; in the data active = inhibition above about 40%;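 also: 0% = vehicle and 100% = reference inhibitor; higher value means more JC-1 retained so stronger ABCB1 efflux block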
ABCG2 inh – ABCG2 efflux pump inhibitors, primary screen, multiplex with ABCB1, IgMXP3 cells, flow cytometry | Broad substrate specificity ATP-binding cassette transporter ABCG2 (Homo sapiens), Q9UNQ0 | JC-1 efflux | inhibition, % at 6.6 µM | 190,000 compounds, 0.1% hits;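 active = inhibition above 80%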;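 also: 0% = DMSO and 100% = nicardipine control wells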
Target sequence (Q9UNQ0 whole entry, looked up): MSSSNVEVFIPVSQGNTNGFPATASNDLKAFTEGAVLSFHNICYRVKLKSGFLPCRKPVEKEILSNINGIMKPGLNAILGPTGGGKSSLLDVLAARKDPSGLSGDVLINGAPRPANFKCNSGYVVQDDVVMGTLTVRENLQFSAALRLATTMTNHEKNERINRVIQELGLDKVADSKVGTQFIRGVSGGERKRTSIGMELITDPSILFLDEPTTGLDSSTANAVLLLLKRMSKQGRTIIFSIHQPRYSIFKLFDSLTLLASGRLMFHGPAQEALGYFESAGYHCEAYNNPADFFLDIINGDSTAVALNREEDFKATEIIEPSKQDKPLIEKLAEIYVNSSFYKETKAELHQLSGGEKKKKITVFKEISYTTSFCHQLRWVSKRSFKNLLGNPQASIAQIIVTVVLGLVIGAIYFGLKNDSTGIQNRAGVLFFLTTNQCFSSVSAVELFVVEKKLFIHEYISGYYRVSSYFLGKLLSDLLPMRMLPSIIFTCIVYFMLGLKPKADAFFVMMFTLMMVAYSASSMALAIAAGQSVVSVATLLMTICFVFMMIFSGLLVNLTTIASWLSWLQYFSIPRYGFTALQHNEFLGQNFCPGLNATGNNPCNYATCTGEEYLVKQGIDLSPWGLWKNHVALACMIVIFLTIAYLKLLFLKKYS
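Read-out basis: Efflux inhibition in percent versus controls | Test system: ABCG2 IgMXP3 and barcoded ABCB1 CCRF-Adr cell mix | Quantity: 3 million cells/mL in well | Schedule: 10 min at 25 °C | Control set: Nicardipine as high control, DMSO as low control | Reagent: JC-1 as fluorescent efflux pump substrate | Signal: Flow cytometry of retained JC-1 fluorescence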
TRPN1 ag – zebrafish TRPN1 channel agonists, primary screen, cell-based, HEK293, calcium fluorescence; HEK293 zebrafish TRPN1-YFP, Fluo-8 calcium fluorescence; 100% = response to 87 µM carbachol; activation, % at 3 µM; AID 1424, 2008; 220,000 compounds, 0.18% hits;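 active = activation above its plate's cutoff, the mean activation of test wells on that plate plus 3 SD, cut at about 19% in these data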;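 also: 0% = DMSO alone and 100% = 87 µM carbachol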
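Material: zebrafish TRPN1-YFP in HEK293 cells; Doses: single test compound dose, 3 µM nominal, 0.3% DMSO; Timing: dye loading 1 h at 37 °C, then 30 min room temperature; Technique: intracellular calcium fluorescence with Fluo-8; Benchmarks: high carbachol 87 µM, low DMSO alone.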
Biofilm kill mix – clotrimazole potentiators killing C. albicans biofilm, primary screen, 4-compound mixtures; inhibition, % at 7.6 µM; 120,000 compounds, 0.02% hits; C. albicans biofilm persisters + clotrimazole, fluorescence viability; primary screen in compound mixtures of four per well; AID 1242, 2008;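 active = inhibition above 30.3% in the primary screen of four-compound pools, then above 30% when the compound was retested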;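 also: compounds exposed to preformed 24 h biofilms for 48 h; 0% = untreated biofilm control and 100% = clotrimazole plus chlorhexidine kill blank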
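Probe or stimulus – Clotrimazole 50 µg/mL co-treatment · System – C. albicans biofilms · Schedule – 24 h biofilm formation, then 48 h compound exposure, 37 °C · Evaluation – percent inhibition of biofilm viability · Technique – 2-h Alamar Blue fluorescence, 535/590 nm excitation/emission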
TRPML3 ag – human TRPML3 channel agonists, primary screen, cell-based, HEK293 TRPML3-YFP, Fluo-8 calcium fluorescence, 3 µM; Mucolipin-3 (Homo sapiens), Q8TDD5; 100% = the carbachol control signal; activation, % at 3 µM; 220,000 compounds, 0.29% hits; AID 1448, 2008;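 active = activation above its plate's cutoff, the mean activation of the plate's test wells plus 3 SD, cut at about 12% in these data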;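 also: 0% = DMSO only wells and 100% = carbachol wells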
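Material: TRPML3-YFP stable HEK293 cells | Dosing: One concentration, 3 µM nominal, 0.3% DMSO | Timing: 125 s total fluorescence read per well | Technique: Fluo-8 calcium dye fluorescence, ex 470-495, em 515-575 nm | Measure: Percent activation from peak-to-basal fluorescence ratio, scaled between DMSO and carbachol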
An asterisk follows results filed as active; / = not tested or not shown. This is one part of a sample in which hits are shown more often than they occur.

SMILES	ROMK primary	ABCB1 inh	ABCG2 inh	TRPN1 ag	Biofilm kill mix	TRPML3 ag
Cc1ccc(S(=O)(=O)Nc2ccc(NC(=O)CN3CCCCC3)cc2)cc1	0.391	0.8	1.2	0.0	/	0.6
NNC(=O)Cn1c(-c2ccccc2)cc(=O)n2ncnc12	0.78	/	/	-0.2	17.9	0.8
C[C@H](NC(=O)OCc1ccccc1)C(=O)NNC(=O)[C@H](Cc1ccccc1)NC(=O)OC(C)(C)C	/	/	/	/	18.4	/
O=C(COc1ccccc1/C=C\c1nc(O)c([N+](=O)[O-])c(=O)[nH]1)Nc1ccccc1	0.576	0.0	0.1	320.8*	-0.6	137.6*
C=CCn1c(SC(C)C#N)nc2sc(CC)cc2c1=O (centres undefined)	-0.494	0.2	1.1	-1.6	12.8	-0.2
NC(=S)N/N=C/c1c(O)c(Br)cc2oc3c(c12)CCCC3	/	/	/	1.5	18.1	0.7
O=C(c1ccc(CSc2nc3ccncc3[nH]2)cc1)N1CCN(c2cccc(Cl)c2)CC1	-3.52*	0.3	1.1	-0.1	1.8	0.8
Cc1ccc(CNc2cc(-c3nn4c(C)nnc4s3)ccc2C)s1	-0.985	1.4	38.6	-0.6	/	0.5
CCN(CC)c1ccc(C(=O)NC(=S)N2CCN(Cc3ccc4c(c3)OCO4)CC2)cc1	-3.33*	0.6	4.0	0.0	20.6	0.5
CCCCOc1ccc(C(=O)OCC(=O)Nc2cc(C)on2)cc1	0.105	0.6	2.0	94.0*	-1.8	87.9*
Cn1c(O)c(N=Nc2nc(-c3ccccc3)cs2)c2ccccc21	2.77*	-0.7	-18.0	1.8	7.3	0.5
CC1Cc2ccccc2N1C(=S)NC(=O)c1cccc(Br)c1 (centres undefined)	10.4*	-0.8	-4.1	0.1	14.4	0.2
CSC(=S)N/N=C(\C)c1ccc(Br)cc1	3.08*	0.7	10.9	2.4	24.7	0.4
CC(=O)c1c(N2CCN(Cc3ccccc3)CC2)[nH]c(-c2ccccc2)nc1=S	7.52*	1.6	-3.8	-0.1	/	-0.5
CCOc1ccc(NC(=O)C2CC(=O)OC2c2ccccc2)cc1 (centres undefined)	-1.27	0.7	1.7	-0.7	15.4	1.8
C=CCNC(=S)NNC(=O)c1ccc(=O)n(Cc2ccc(Cl)cc2Cl)c1	0.517	-0.5	-1.4	1.5	13.5	0.5
CNC(=O)CS(=O)(=O)CC(=O)Nc1cc(OC(C)C)c(Cl)cc1Cl	/	0.3	1.7	-0.6	-5.5	0.5
CCc1ccc(C(=O)N2CCC(c3nc4ccccc4s3)CC2)cc1	/	-0.2	-0.3	1.5	/	-0.1
CC(=O)c1c(N)[nH]c(-c2ccccc2)nc1=S	4.42*	0.0	12.6	0.9	/	1.2
O=C(COC(=O)c1cc(-c2ccccc2)nc2ccccc12)Nc1ccc2c(c1)OCO2	/	0.8	21.4	-0.7	5.4	0.2
N=C1/C(=C/c2cccn2Cc2ccc(F)cc2)C(=O)N=C2SC=CN12	0.0843	1.6	1.3	-0.8	10.9	-0.5
CC1(C)Oc2ccc(C(=O)N3CCc4ccccc43)cc2N(CC(=O)N2CCCC2)C1=O	3.76*	2.3	6.4	1.6	/	0.2
Cc1ccc(-c2cc(C(=O)Nc3ccc(S(=O)(=O)Nc4cc(C)on4)cc3)c3ccccc3n2)c(C)c1	1.92	0.8	6.7	-1.8	/	-1.1
Cc1cc(/C=N/NC(=O)c2ccccc2F)c(C)n1-c1ccccc1	4.19*	0.6	8.3	-0.1	8.7	0.8
CCOC(=O)c1c(NC(=S)NCC2CCCO2)sc(C)c1C (centres undefined)	3.47*	-0.6	-0.9	-1.9	-5.3	-0.8
SMILES	ROMK primary	ABCB1 inh	ABCG2 inh	TRPN1 ag	Biofilm kill mix	TRPML3 ag
N=C1SC(CC(=O)Nc2ccccc2[N+](=O)[O-])C(=O)N1c1ccccc1 (centres undefined)	/	/	/	1.7	22.0	-0.3
c1ccc(Nc2ccccc2Nc2ccccn2)nc1	-0.164	0.5	11.9	88.0*	/	67.6*
CCN1CCc2c(sc(NC(=O)Nc3ccc(Cl)c(Cl)c3)c2C(N)=O)C1	/	39.4	136.1*	194.8*	14.6	84.2*
O=C(/C=C/c1ccco1)Oc1cccc2cccnc12	/	/	/	-1.3	13.0	0.6
Cc1ccccc1Cc1ccc(Cl)nn1	-0.187	1.2	2.4	0.5	14.7	0.7
CCOc1ccc(OCc2ccc(C(=O)N3CCCC3)o2)cc1	/	41.4*	6.9	-1.0	/	-0.3
CC1CCN(CC(=O)Nc2ccc(S(=O)(=O)NC3CC3)cc2)CC1	/	/	/	2.0	17.5	0.4
CC(=O)c1c(N2CCN(Cc3ccccc3)CC2)nc(=S)n(Cc2ccccc2)c1C	-2.46	1.1	-1.6	0.4	10.6	0.9
COc1ccc(CNC(=O)CS(=O)CC(=O)O)cc1OC (centres undefined)	0.74	1.3	3.8	-0.1	3.3	0.9
CCn1nc([N+](=O)[O-])c(C(C#N)c2nc3cc(C(F)(F)F)ccc3s2)c(Cl)c1=O (centres undefined)	-4.99*	-0.1	-0.1	-1.6	/	-0.7
Cn1nnnc1SCC(=O)c1ccc(Br)s1	/	-0.4	-0.6	0.9	/	0.5
O=C(c1cccc(Cl)c1)N1CCC(=O)N(C(COCc2cccc(Cl)c2)Cc2ccccc2)CC1 (centres undefined)	-2.7	5.3	10.2	-0.2	6.0	-0.6
O=S(=O)(Cc1ccc(Cl)cc1)Nc1ccc2c(c1)OCO2	-1.81*	-0.1	-0.1	-0.1	/	0.0
Cc1[nH]c(-c2ccccn2)nc(=S)c1Cl	3.54*	/	/	0.3	11.4	1.0
CCc1ccc(NC(=O)CSc2nnc(SCC(=O)Nc3ccc(CC)cc3)n2N)cc1	0.417	0.5	2.7	-1.2	/	-0.5
O=C(CCn1c(=O)oc2ccccc21)N1CCN(c2ccccc2F)CC1	-0.189	0.2	0.7	-0.5	/	0.3
C=CCN1C(=O)/C(=C/c2ccc(O)c(OC)c2)S/C1=N/c1nccs1	-0.37	1.5	4.1	32.1*	8.4	15.8*
CCN(CC)c1ccc(/C=C/C(=O)C2C(=O)C=C(C)OC2=O)cc1 (centres undefined)	/	20.6	35.2	34.8*	16.3	16.2*
C/C=C1\C(OC2OC(CO)C(O)C(O)C2O)OC=C(C(=O)OC)C1CC(=O)OCC1C(C)C(OC(=O)CC2C(C(=O)OC)=COC(OC3OC(CO)C(O)C(O)C3O)/C2=C\C)CC1C(CO)CO (centres undefined)	/	-0.7	0.3	1.7	3.8	0.3
